Reference: publication PMC7115577 (Peptides, 2005)

Legend:
Format in all cases: cell-based
[1] = test system: human polymorphonuclear leukocytes (PMN); experiment: Chemotaxis assay
[2] = test system: isolated guinea pig ileum (GPI); experiment: Potentiation of the BK-induced contraction of GPI; details: analogue alone, cumulative GPI contraction curves
Summary of the method: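 Guinea pig ileum strips (1.5 cm) suspended in Tyrode solution at 37 °C; isotonic contractions recorded under 500 mg resting tension. Concentration–response curves were built for the agonist, and pD2 was derived from them.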

guinea pig ileum = details: calyculin 100 nM, BK 20 nM, BPP9α 20 nM
Summary of the method: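 Ileum segments (1.5 cm) in Tyrode at 37 °C, isotonic recording under 500 mg resting tension. The phosphatase inhibitor was added either at the peak of the BK contraction, before the potentiating peptide, or 1 min before the combined BK/peptide challenge, with washes between. Traces are from four to six separate experiments.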

CC(C)C[C@H](NP(=O)(O)O[C@@H]1O[C@@H](C)[C@H](O)[C@@H](O)[C@H]1O)C(=O)N[C@@H](Cc1c[nH]c2ccccc12)C(=O)O [phosphoramidon]
migration index (MI) of BK in the presence of inhibitor ([1]; BK 10^−8 M, phosphoramidon 10^−7 M, 5 min preincubation): 1.19 ± 0.03

C[C@H](N[C@@H](CCc1ccccc1)C(=O)O)C(=O)N1[C@H](C(=O)O)C[C@@H]2CCC[C@@H]21 [ramiprilat]
effect on migratory activity of the nonpeptide agonist FR190997 [1]: could not be accelerated | migration index (MI) of BK in the presence of inhibitor ([1]; BK 10^−7 M, ramiprilat 10 nM): 1.69 ± 0.26

DArg-Arg-Pro-Hyp-Gly-Thi-Ser-Pro-ɛAbu(ßPh)-Arg
pD2-value of enzymatically more stable BK analogue [2]: 6.65 ± 0.14

calyculin
influence on the potentiation of the BK-induced contraction (guinea pig ileum): no influence
